Measurements reported in ChEMBL document CHEMBL1152478, “Design, synthesis, and antifungal activity of triazole and benzotriazole derivatives” (2009).
≈ marks a conversion by molar mass, not a printed value.

How the values were obtained:
Format in all cases: functional
[1] = system: Trichophyton rubrum; assay: Antifungal activity against Trichophyton rubrum after 48 hrs by agar dilution method
In short: (§1)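 Clinical isolates, purified and subcultured on SC, SCC and PDA media before testing. Compounds were dissolved as DMSO stocks and diluted into solid medium (PDA) for agar dilution. Inocula for molds and yeast came from 2- to 7-day mature colonies. The read-out was the minimum inhibitory concentration (MIC).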

[2] = system: Epidermophyton floccosum; assay: Antifungal activity against Epidermophyton floccosum after 48 hrs by agar dilution method; in short: as §1
[3] = system: Trichophyton mentagrophytes; assay: Antifungal activity against Trichophyton mentagrophytes after 48 hrs by agar dilution method; in short: as §1
[4] = system: Microsporum canis; assay: Antifungal activity against Microsporum canis after 48 hrs by agar dilution method; in short: as §1
[5] = system: Candida albicans; assay: Antifungal activity against Candida albicans after 48 hrs by agar dilution method; in short: as §1

Row | Compound | MIC [1] [µg/mL] | MIC [2] [µg/mL] | MIC [3] [µg/mL] | MIC [4] [µg/mL] | MIC [5] [µg/mL]
1 | CCCCCCCCn1nnc2ccccc21 | 64 (≈ 277 µM) | 32 (≈ 138 µM) | 64 (≈ 277 µM) | 64 (≈ 277 µM) | –
2 | c1ccc(C(c2ccccc2)(c2ccccc2)n2nnc3ccccc32)cc1 | 64 (≈ 177 µM) | 64 (≈ 177 µM) | – | – | 64 (≈ 177 µM)
3 | COc1ccc(C(c2ccccc2)(c2ccc(OC)cc2)n2nnc3ccccc32)cc1 | 32 (≈ 75.9 µM) | – | 64 (≈ 152 µM) | – | –
4 | c1ccc(C(c2ccccc2)(c2ccccc2)n2cncn2)cc1 | 64 (≈ 206 µM) | 1 (≈ 3.21 µM) | 32 (≈ 103 µM) | 64 (≈ 206 µM) | –
5 | CCCCCn1nnc2ccccc21 | 32 (≈ 169 µM) | 16 (≈ 84.5 µM) | 32 (≈ 169 µM) | 16 (≈ 84.5 µM) | 32 (≈ 169 µM)
6 | COc1ccc(C(c2ccccc2)(c2ccccc2)n2nnc3ccccc32)cc1 | 64 (≈ 163 µM) | 64 (≈ 163 µM) | 64 (≈ 163 µM) | – | –
7 | OC(Cn1cncn1)(Cn1cncn1)c1ccc(F)cc1F [FLUCONAZOLE] | 32 (≈ 104 µM) | 0.25 (≈ 0.816 µM) | 1 (≈ 3.27 µM) | 16 (≈ 52.2 µM) | 32 (≈ 104 µM)
8 | CCCCCCCCn1cncn1 | 16 (≈ 88.3 µM) | 8 (≈ 44.1 µM) | 16 (≈ 88.3 µM) | 16 (≈ 88.3 µM) | 16 (≈ 88.3 µM)
9 | CCCCCn1cncn1 | 64 (≈ 460 µM) | 64 (≈ 460 µM) | 64 (≈ 460 µM) | 64 (≈ 460 µM) | –
10 | COc1ccc(C(c2ccccc2)(c2ccccc2)n2cncn2)cc1 | 32 (≈ 93.7 µM) | 8 (≈ 23.4 µM) | 16 (≈ 46.9 µM) | 32 (≈ 93.7 µM) | –
11 | Clc1ccccc1C(c1ccccc1)(c1ccccc1)n1ccnc1 [CLOTRIMAZOLE] | 0.5 (≈ 1.45 µM) | 4 (≈ 11.6 µM) | 0.05 (≈ 0.145 µM) | 0.065 (≈ 0.188 µM) | 4 (≈ 11.6 µM)
